Columns and labels:
Type in all cases: functional, cell-based
[1] = system: MCF7; experiment: Cytotoxicity against human MCF7 cells after 24 hrs by MTT assay; details: MCF7, 24 h
How it was run: (§1)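 Cells seeded at 1×10⁴ per well in complete medium and held 18 h at 37 °C, 5% CO₂. Medium then replaced with fresh medium containing test compounds or etoposide at 0.5, 1 and 2 μM, incubated 24 h at 37 °C. MTT dye added for 2 h, formazan solubilized in extraction buffer, absorbance read at 570 nm. Values mean±SD, three experiments in triplicate.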

[2] = system: DU-145; experiment: Cytotoxicity against human DU145 cells after 24 hrs by MTT assay; details: DU-145, 24 h; how it was run: as §1
[3] = system: A549; experiment: Cytotoxicity against human A549 cells after 24 hrs by MTT assay; details: A549, 24 h; how it was run: as §1
[4] = system: MDA-MB-231; experiment: Cytotoxicity against human MDA-MB-231 cells after 24 hrs by MTT assay; details: MDA-MB-231, 24 h; how it was run: as §1

**Q.** With `COc1cc([C@@H]2c3cc4c(cc3[C@@H](O[C@@H]3O[C@@H]5CO[C@@H](C)O[C@H]5[C@H](O)[C@H]3O)[C@H]3COC(=O)[C@H]23)OCO4)cc(OC)c1O` [ETOPOSIDE] as the molecule, how does the IC50 [1] read?
**A.** The IC50 was 2110 nM.

**Q.** And the IC50 [2]?
**A.** The IC50 was 1970 nM.

**Q.** For `COc1cc(/C=C2\Oc3ccccc3C2=O)ccc1OCC(=O)N[C@@H]1c2cc3c(cc2[C@@H](c2cc(OC)c(OC)c(OC)c2)[C@H]2C(=O)OC[C@@H]21)OCO3`, which IC50 [1] is on record?
**A.** The IC50 was 4510 nM.

**Q.** And the IC50 [3]?
**A.** The IC50 was 2750 nM.

**Q.** What about the IC50 [2] of the same molecule?
**A.** Its IC50 is 3820 nM.

**Q.** Which IC50 [1] does the source give for `COc1cc([C@@H]2c3cc4c(cc3[C@@H](NC(=O)COc3ccc(/C=C5\Oc6ccccc6C5=O)cc3)[C@H]3COC(=O)[C@H]23)OCO4)cc(OC)c1OC` here?
**A.** The IC50 was 130 nM.

**Q.** And the IC50 [3]?
**A.** The IC50 was 100 nM.

**Q.** And the IC50 [2]?
**A.** The IC50 was 970 nM.

**Q.** What about the IC50 [4] of the same molecule?
**A.** Its IC50 is 450 nM.

**Q.** Which IC50 [1] does the source give for `COc1cc([C@@H]2c3cc4c(cc3[C@@H](NC(=O)COc3c(OC)cc(/C=C5\Oc6c(OC)cccc6C5=O)cc3OC)[C@H]3COC(=O)[C@H]23)OCO4)cc(OC)c1OC` here?
**A.** The IC50 was 230 nM.

**Q.** What about the IC50 [3] of the same molecule?
**A.** Its IC50 is 1450 nM.

**Q.** And the IC50 [2]?
**A.** The IC50 was 1220 nM.

**Q.** What about the IC50 [4] of the same molecule?
**A.** Its IC50 is 870 nM.

**Q.** What does the source list for `COc1cc([C@@H]2c3cc4c(cc3[C@@H](NC(=O)COc3ccc(/C=C5\Oc6c(OC)cccc6C5=O)cc3)[C@H]3COC(=O)[C@H]23)OCO4)cc(OC)c1OC`?
**A.** IC50 [1]: 1980 nM; IC50 [3]: 1560 nM; IC50 [2]: 2090 nM; IC50 [4]: 1680 nM

**Q.** For `COc1ccc(/C=C2\Oc3ccccc3C2=O)cc1OCC(=O)N[C@@H]1c2cc3c(cc2[C@@H](c2cc(OC)c(OC)c(OC)c2)[C@H]2C(=O)OC[C@@H]21)OCO3`, which IC50 [1] is on record?
**A.** The IC50 was 6230 nM.

**Q.** And the IC50 [3]?
**A.** Its IC50 is 7230 nM.

**Q.** And the IC50 [2]?
**A.** The IC50 was 2550 nM.

**Q.** What about the IC50 [4] of the same molecule?
**A.** Its IC50 is 8230 nM.

**Q.** `COc1ccc(/C=C2\Oc3c(OC)cccc3C2=O)cc1OCC(=O)N[C@@H]1c2cc3c(cc2[C@@H](c2cc(OC)c(OC)c(OC)c2)[C@H]2C(=O)OC[C@@H]21)OCO3` was tested. Which IC50 [1] did it give?
**A.** The IC50 was 1870 nM.

**Q.** And the IC50 [2]?
**A.** The IC50 was 2330 nM.

**Q.** And the IC50 [4]?
**A.** Its IC50 is 2180 nM.

**Q.** With `COc1cc(/C=C2\Oc3c(OC)cccc3C2=O)ccc1OCC(=O)N[C@@H]1c2cc3c(cc2[C@@H](c2cc(OC)c(OC)c(OC)c2)[C@H]2C(=O)OC[C@@H]21)OCO3` as the molecule, how does the IC50 [1] read?
**A.** Its IC50 is 2350 nM.

**Q.** What about the IC50 [3] of the same molecule?
**A.** The IC50 was 2990 nM.

**Q.** What about the IC50 [2] of the same molecule?
**A.** Its IC50 is 3980 nM.

**Q.** What about the IC50 [4] of the same molecule?
**A.** The IC50 was 2600 nM.

Reference: ChEMBL document CHEMBL4387779, “Design and synthesis of 4β-Acetamidobenzofuranone-podophyllotoxin hybrids and their anti-cancer evaluation” (Bioorg Med Chem Lett, 2019)
